{"source": "ChEMBL document CHEMBL4382192", "about": "“Discovery of a potent dual ALK and EGFR T790M inhibitor” (Eur J Med Chem, 2017)", "key": {"[1]": {"molecular_target": "Mitogen-activated protein kinase kinase kinase 11 (Homo sapiens) (UniProt Q16584)", "experiment": "Binding affinity to wild-type human partial length MLK3 (I77 to W399 residues) expressed in bacterial expression system assessed as residual binding level at 1 uM by Kinomescan method relative to control"}, "[2]": {"molecular_target": "Serine/threonine-protein kinase STK11 (Homo sapiens) (UniProt Q15831)", "experiment": "Binding affinity to wild-type human full length LKB1 (M1 to Q433 residues) expressed in bacterial expression system assessed as residual binding level at 1 uM by Kinomescan method relative to control", "how_it_was_run": "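Single-point kinome-wide KINOMEscan binding panel, test compound at 1 μM, run by the provider's standard protocol.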"}, "[3]": {"molecular_target": "Serine/threonine-protein kinase tousled-like 1 (Homo sapiens) (UniProt Q9UKI8)", "experiment": "Binding affinity to wild-type human partial length TLK1 (K447 to A754 residues) expressed in bacterial expression system assessed as residual binding level at 1 uM by Kinomescan method relative to control"}, "[4]": {"molecular_target": "AP2-associated protein kinase 1 (Homo sapiens) (UniProt Q2M2I8)", "experiment": "Binding affinity to human wild-type AAK1 (G25 to L333 residues) expressed in bacterial expression system assessed as residual binding level at 1 uM by Kinomescan method relative to control"}, "[5]": {"test_system": "Mast/stem cell growth factor receptor Kit (Homo sapiens), P10721 [D816H]", "experiment": "Binding affinity to human partial length KIT D816H mutant (I571 to D952 residues) expressed in mammalian expression system assessed as residual binding level at 1 uM by Kinomescan method relative to control", "how_it_was_run": "(§1)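 Kinome-wide selectivity panel run by the KINOMEscan method, with the test compound at a single concentration of 1 μM. Wild-type and mutant kinases were profiled in the same screen.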"}, "[6]": {"molecular_target": "Ankyrin repeat and protein kinase domain-containing protein 1 (Homo sapiens) (UniProt Q8NFD2)", "experiment": "Binding affinity to wild-type human partial length ANKK1 (M1 to A305 residues) expressed in mammalian expression system assessed as residual binding level at 1 uM by Kinomescan method relative to control"}, "[7]": {"molecular_target": "Serine/threonine-protein kinase LATS2 (Homo sapiens) (UniProt Q9NRM7)", "sequence (Q9NRM7 whole entry, the tested form may be a part)": "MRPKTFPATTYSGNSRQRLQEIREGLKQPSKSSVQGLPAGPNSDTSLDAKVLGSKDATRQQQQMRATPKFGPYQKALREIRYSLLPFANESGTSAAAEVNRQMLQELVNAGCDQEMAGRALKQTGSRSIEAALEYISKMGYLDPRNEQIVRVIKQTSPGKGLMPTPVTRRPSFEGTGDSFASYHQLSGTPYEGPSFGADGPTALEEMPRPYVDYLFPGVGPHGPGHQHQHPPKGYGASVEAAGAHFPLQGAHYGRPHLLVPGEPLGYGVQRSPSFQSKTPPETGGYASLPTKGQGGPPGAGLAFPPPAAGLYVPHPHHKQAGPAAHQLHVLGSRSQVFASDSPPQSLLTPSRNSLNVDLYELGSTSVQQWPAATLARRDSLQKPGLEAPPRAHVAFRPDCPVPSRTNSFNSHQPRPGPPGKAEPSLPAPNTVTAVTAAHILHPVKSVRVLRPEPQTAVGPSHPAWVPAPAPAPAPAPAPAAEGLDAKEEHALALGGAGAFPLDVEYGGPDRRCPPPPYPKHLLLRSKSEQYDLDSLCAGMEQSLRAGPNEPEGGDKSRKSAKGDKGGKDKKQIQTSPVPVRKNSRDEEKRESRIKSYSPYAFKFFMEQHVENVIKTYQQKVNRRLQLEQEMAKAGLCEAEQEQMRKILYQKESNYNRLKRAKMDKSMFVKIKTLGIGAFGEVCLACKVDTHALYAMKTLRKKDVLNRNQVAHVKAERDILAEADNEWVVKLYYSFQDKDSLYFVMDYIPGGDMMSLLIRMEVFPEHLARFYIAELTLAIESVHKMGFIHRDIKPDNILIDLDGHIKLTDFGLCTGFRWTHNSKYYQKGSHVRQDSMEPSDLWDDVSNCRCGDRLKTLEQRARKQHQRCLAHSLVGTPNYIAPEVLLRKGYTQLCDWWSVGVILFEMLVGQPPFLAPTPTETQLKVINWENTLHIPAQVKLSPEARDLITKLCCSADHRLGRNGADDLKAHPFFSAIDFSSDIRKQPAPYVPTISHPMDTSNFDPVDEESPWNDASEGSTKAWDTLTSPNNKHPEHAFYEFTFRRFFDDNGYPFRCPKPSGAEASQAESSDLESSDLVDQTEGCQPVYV", "experiment": "Binding affinity to wild-type human partial length LATS2 (Q641 to V1088 residues) expressed in mammalian expression system assessed as residual binding level at 1 uM by Kinomescan method relative to control"}, "[8]": {"test_system": "Tyrosine-protein kinase ABL1 (Homo sapiens), P00519 [M351T]", "experiment": "Binding affinity to human phosphorylated ABL1 M351T mutant (S229 to K512 residues) expressed in mammalian expression system assessed as residual binding level at 1 uM by Kinomescan method relative to control", "how_it_was_run": "as §1"}, "[9]": {"molecular_target": "Peripheral plasma membrane protein CASK (Homo sapiens) (UniProt O14936)", "experiment": "Binding affinity to wild-type human partial length CASK (M1 to H315 residues) expressed in mammalian expression system assessed as residual binding level at 1 uM by Kinomescan method relative to control"}, "[10]": {"test_system": "Epidermal growth factor receptor (Homo sapiens), P00533 [UNDEFINED MUTATION]", "experiment": "Binding affinity to human partial length EGFR L747-S752del/P753S mutant expressed in bacterial expression system assessed as residual binding level at 1 uM by Kinomescan method relative to control", "how_it_was_run": "as §1"}, "[11]": {"molecular_target": "Phosphatidylinositol 4-phosphate 5-kinase type-1 alpha (Homo sapiens) (UniProt Q99755)", "experiment": "Binding affinity to wild-type human full length PIP5K1A (M1 to H562 residues) expressed in bacterial expression system assessed as residual binding level at 1 uM by Kinomescan method relative to control"}, "[12]": {"molecular_target": "Calcium/calmodulin-dependent protein kinase type IV (Homo sapiens) (UniProt Q16566)", "experiment": "Binding affinity to wild-type human partial length CAMK4 (A22 to A322 residues) expressed in bacterial expression system assessed as residual binding level at 1 uM by Kinomescan method relative to control"}, "[13]": {"molecular_target": "Calcium/calmodulin-dependent protein kinase type 1B (Homo sapiens) (UniProt Q6P2M8)", "experiment": "Binding affinity to wild-type human partial length CAMK1B (W9 to A311 residues) expressed in mammalian expression system assessed as residual binding level at 1 uM by Kinomescan method relative to control"}, "[14]": {"test_system": "Receptor-type tyrosine-protein kinase FLT3 (Homo sapiens), P36888 [UNDEFINED MUTATION]", "sequence (P36888 whole entry, looked up, stated change not applied)": "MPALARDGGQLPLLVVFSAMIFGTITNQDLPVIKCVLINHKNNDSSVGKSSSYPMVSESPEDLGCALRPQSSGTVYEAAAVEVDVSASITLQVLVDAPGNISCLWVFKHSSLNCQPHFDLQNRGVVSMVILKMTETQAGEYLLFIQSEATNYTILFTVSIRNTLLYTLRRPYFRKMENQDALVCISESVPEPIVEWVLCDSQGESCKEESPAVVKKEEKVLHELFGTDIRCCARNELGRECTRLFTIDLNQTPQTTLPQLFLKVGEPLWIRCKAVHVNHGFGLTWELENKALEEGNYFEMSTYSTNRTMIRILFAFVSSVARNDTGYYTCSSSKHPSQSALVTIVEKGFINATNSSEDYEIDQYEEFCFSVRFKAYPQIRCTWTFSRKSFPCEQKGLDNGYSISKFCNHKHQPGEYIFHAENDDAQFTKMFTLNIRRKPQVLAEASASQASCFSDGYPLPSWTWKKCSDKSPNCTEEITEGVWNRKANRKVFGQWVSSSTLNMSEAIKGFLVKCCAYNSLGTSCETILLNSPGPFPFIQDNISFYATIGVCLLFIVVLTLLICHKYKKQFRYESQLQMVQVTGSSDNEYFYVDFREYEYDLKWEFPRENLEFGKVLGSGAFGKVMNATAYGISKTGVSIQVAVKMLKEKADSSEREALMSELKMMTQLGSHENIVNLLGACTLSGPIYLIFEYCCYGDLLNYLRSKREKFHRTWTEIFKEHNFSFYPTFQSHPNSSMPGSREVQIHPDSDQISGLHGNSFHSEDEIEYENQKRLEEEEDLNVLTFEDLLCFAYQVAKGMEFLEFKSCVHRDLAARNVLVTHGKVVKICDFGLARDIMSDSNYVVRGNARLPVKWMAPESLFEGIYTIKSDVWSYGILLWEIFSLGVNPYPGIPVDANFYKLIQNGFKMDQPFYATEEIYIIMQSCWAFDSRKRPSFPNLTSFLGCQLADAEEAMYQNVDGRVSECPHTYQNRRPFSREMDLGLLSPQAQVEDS", "experiment": "Binding affinity to human partial length FLT3 ITD mutant expressed in bacterial expression system assessed as residual binding level at 1 uM by Kinomescan method relative to control", "how_it_was_run": "as §1"}, "[15]": {"molecular_target": "Ribosomal protein S6 kinase alpha-2 (Homo sapiens) (UniProt Q15349)", "experiment": "Binding affinity to wild-type human partial length C-terminal RSK3 kinase domain 2 (V403 to K700 residues) expressed in bacterial expression system assessed as residual binding level at 1 uM by Kinomescan method relative to control"}, "[16]": {"molecular_target": "Mitogen-activated protein kinase kinase kinase kinase 1 (Homo sapiens) (UniProt Q92918)", "sequence (Q92918 whole entry, looked up, the tested form may be a part)": "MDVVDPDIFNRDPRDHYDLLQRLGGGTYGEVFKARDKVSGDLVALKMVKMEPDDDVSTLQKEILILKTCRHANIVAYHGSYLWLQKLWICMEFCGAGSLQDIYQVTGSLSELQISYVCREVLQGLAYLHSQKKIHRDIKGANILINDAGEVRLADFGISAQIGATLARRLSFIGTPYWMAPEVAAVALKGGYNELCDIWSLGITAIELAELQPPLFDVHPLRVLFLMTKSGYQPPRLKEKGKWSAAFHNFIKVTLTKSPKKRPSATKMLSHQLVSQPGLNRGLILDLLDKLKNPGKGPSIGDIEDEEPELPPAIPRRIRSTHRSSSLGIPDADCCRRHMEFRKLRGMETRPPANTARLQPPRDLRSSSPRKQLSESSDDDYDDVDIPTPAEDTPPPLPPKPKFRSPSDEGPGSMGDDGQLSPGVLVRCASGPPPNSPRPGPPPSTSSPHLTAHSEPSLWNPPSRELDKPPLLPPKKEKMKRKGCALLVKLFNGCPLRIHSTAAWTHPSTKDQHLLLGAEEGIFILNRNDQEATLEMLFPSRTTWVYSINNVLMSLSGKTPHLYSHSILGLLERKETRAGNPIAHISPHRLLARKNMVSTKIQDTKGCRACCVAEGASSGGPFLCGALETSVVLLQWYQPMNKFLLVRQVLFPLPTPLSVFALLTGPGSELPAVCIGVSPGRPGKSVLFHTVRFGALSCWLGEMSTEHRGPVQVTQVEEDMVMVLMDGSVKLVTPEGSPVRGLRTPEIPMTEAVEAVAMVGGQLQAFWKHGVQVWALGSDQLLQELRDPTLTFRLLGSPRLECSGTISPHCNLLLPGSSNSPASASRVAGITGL", "experiment": "Binding affinity to wild-type human full length HPK1 (M1 to R799 residues) expressed in bacterial expression system assessed as residual binding level at 1 uM by Kinomescan method relative to control"}, "[17]": {"experiment": "Drug uptake in mouse lung at 2 mg/kg, iv after 8 hrs", "format": "ADME, organism-based", "settings": "read-out: Drug uptake"}, "[18]": {"test_system": "Receptor-type tyrosine-protein kinase FLT3 (Homo sapiens), P36888 [UNDEFINED MUTATION]", "experiment": "Binding affinity to human partial length FLT3 ITD/D835V double mutant expressed in bacterial expression system assessed as residual binding level at 1 uM by Kinomescan method relative to control", "how_it_was_run": "as §1"}, "[19]": {"molecular_target": "Mitogen-activated protein kinase kinase kinase kinase 4 (Homo sapiens) (UniProt O95819)", "sequence (O95819 2-1239 limits assumed)": "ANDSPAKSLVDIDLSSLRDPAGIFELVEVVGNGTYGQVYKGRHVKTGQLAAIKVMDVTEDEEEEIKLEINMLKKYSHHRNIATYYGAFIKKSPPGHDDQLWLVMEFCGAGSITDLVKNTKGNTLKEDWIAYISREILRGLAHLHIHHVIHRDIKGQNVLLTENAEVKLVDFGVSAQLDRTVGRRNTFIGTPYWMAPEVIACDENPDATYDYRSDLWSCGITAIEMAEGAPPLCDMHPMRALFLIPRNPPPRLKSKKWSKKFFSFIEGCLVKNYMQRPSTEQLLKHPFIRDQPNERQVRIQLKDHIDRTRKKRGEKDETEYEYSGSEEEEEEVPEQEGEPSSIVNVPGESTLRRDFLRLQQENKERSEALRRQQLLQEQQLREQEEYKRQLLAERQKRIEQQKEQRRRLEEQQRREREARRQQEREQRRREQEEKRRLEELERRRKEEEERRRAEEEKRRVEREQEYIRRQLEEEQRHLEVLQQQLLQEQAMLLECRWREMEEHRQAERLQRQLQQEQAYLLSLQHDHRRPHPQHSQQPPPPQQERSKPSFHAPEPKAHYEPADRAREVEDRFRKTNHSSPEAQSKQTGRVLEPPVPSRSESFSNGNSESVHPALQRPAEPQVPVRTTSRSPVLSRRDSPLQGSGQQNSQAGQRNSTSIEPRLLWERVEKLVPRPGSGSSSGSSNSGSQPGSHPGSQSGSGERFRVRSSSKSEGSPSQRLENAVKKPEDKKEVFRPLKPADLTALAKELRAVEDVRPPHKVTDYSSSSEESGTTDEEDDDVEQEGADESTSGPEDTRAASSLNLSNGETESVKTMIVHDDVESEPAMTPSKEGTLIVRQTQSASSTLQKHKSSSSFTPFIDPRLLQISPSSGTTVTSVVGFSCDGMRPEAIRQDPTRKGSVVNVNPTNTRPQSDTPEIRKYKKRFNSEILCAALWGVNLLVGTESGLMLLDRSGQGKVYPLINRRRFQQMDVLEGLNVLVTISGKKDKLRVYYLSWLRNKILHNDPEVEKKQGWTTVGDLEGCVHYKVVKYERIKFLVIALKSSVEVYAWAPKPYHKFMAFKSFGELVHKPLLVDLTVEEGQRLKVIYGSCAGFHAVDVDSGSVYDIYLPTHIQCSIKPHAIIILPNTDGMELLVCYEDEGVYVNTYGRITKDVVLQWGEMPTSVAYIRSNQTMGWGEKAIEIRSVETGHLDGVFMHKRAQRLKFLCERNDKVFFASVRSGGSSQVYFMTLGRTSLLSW", "experiment": "Binding affinity to wild-type human partial length MAP4K4 (M1 to R310 residues) expressed in bacterial expression system assessed as residual binding level at 1 uM by Kinomescan method relative to control"}, "[20]": {"molecular_target": "Dual specificity tyrosine-phosphorylation-regulated kinase 1B (Homo sapiens) (UniProt Q9Y463)", "experiment": "Binding affinity to wild-type human full length DYRK1B (M1 to S629 residues) expressed in bacterial expression system assessed as residual binding level at 1 uM by Kinomescan method relative to control"}, "[21]": {"molecular_target": "Cyclin-dependent kinase 19 (Homo sapiens) (UniProt Q9BWU1)", "experiment": "Binding affinity to wild-type human partial length CDK11 (M1 to N360 residues) expressed in bacterial expression system assessed as residual binding level at 1 uM by Kinomescan method relative to control"}, "[22]": {"molecular_target": "Serine/threonine-protein kinase BRSK1 (Homo sapiens) (UniProt Q8TDC3)", "experiment": "Binding affinity to wild-type human partial length BRSK1 (M1 to E754 residues) expressed in bacterial expression system assessed as residual binding level at 1 uM by Kinomescan method relative to control"}, "[23]": {"molecular_target": "Fibroblast growth factor receptor 3 (Homo sapiens) (UniProt P22607)", "sequence (P22607 23-806 limits assumed)": "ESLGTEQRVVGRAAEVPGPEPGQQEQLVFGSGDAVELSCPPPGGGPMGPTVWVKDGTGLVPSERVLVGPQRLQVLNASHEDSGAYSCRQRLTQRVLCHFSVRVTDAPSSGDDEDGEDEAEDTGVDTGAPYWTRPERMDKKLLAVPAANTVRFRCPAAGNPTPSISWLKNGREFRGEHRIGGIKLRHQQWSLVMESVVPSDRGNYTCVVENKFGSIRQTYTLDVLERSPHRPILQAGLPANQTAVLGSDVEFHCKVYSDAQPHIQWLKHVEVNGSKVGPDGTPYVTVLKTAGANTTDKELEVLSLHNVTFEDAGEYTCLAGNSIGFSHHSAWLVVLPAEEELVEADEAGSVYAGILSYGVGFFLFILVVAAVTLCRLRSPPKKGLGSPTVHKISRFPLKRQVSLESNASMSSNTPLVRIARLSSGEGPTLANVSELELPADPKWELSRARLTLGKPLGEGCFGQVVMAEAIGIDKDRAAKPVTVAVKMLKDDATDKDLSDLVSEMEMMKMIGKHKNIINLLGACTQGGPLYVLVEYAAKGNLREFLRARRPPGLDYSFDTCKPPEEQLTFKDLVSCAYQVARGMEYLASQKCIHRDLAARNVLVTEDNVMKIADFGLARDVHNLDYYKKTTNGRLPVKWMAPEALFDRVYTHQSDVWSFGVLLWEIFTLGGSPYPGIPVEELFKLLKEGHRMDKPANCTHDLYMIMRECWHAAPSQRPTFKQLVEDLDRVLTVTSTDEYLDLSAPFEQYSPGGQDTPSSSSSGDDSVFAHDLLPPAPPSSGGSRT", "experiment": "Binding affinity to wild-type human partial length FGFR3 (R442 to S771 residues) expressed in bacterial expression system assessed as residual binding level at 1 uM by Kinomescan method relative to control"}, "[24]": {"molecular_target": "Serine/threonine-protein kinase PLK4 (Homo sapiens) (UniProt O00444)", "experiment": "Binding affinity to wild-type human partial length PLK4 (M1 to S273 residues) expressed in mammalian expression system assessed as residual binding level at 1 uM by Kinomescan method relative to control"}}, "data": [{"compound": "C=CC(=O)Nc1cc(Nc2ncc(Cl)c(Nc3ccccc3S(=O)(=O)C(C)C)n2)c(OC)cc1N(C)CCN(C)C", "values": [{"measurement": "Activity", "setting": "[1]", "result": 82, "unit": "%"}, {"measurement": "Activity", "setting": "[2]", "result": 88, "unit": "%"}, {"measurement": "Activity", "setting": "[3]", "result": 68, "unit": "%"}, {"measurement": "Activity", "setting": "[4]", "result": 72, "unit": "%"}, {"measurement": "Activity", "setting": "[5]", "result": 41, "unit": "%"}, {"measurement": "Activity", "setting": "[6]", "result": 39, "unit": "%"}, {"measurement": "Activity", "setting": "[7]", "result": 74, "unit": "%"}, {"measurement": "Activity", "setting": "[8]", "result": 9.5, "unit": "%"}, {"measurement": "Activity", "setting": "[9]", "result": 95, "unit": "%"}, {"measurement": "Activity", "setting": "[10]", "result": 0, "unit": "%"}, {"measurement": "Activity", "setting": "[11]", "result": 91, "unit": "%"}, {"measurement": "Activity", "setting": "[12]", "result": 9.4, "unit": "%"}, {"measurement": "Activity", "setting": "[13]", "result": 15, "unit": "%"}, {"measurement": "Activity", "setting": "[14]", "result": 7.6, "unit": "%"}, {"measurement": "Activity", "setting": "[15]", "result": 27, "unit": "%"}, {"measurement": "Activity", "setting": "[16]", "result": 15, "unit": "%"}, {"measurement": "concentration at 8 h", "setting": "[17]", "result": 110, "unit": "nM"}, {"measurement": "Activity", "setting": "[18]", "result": 12, "unit": "%"}, {"measurement": "Activity", "setting": "[19]", "result": 87, "unit": "%"}, {"measurement": "Activity", "setting": "[20]", "result": 48, "unit": "%"}, {"measurement": "Activity", "setting": "[21]", "result": 86, "unit": "%"}, {"measurement": "Activity", "setting": "[22]", "result": 49, "unit": "%"}, {"measurement": "Activity", "setting": "[23]", "result": 19, "unit": "%"}, {"measurement": "Activity", "setting": "[24]", "result": 0.35, "unit": "%"}]}]}
